Results on four molecules are retold here after ChEMBL document CHEMBL1144742, “Mithramycin analogues generated by combinatorial biosynthesis show improved bioactivity” (2008).

The test system of assay [1] is MCF7. The assay can be described thus: Induction of apoptosis in estrogen receptor positive human MCF7 cells at 15 uM after 24 hrs by TUNEL assay. The class given is functional. In a few lines: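 ER-positive MCF-7 breast cancer cells, exposed 24 h at 15 μM. Apoptotic cells scored by TUNEL labelling and confocal microscopy, expressed as percent TUNEL-positive, normalized against untreated baseline. Mean ± standard error from three independent experiments.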

The test system of assay [2] is MDA-MB-231. Briefly: Induction of apoptosis in estrogen receptor negative human MDA231 cells at 20 uM after 24 hrs by TUNEL assay. The class given is functional. The essentials:
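ER-negative MDA-231 breast cancer cells, treated 24 h at 20 μM. Apoptosis read by TUNEL staining with confocal microscopy as percent TUNEL-positive cells. Baseline apoptosis of untreated cells used for normalization. Mean ± standard error of three independent experiments.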

As for `CO[C@H](C(=O)[C@@H](O)[C@@H](C)O)[C@@H]1Cc2cc3cc(O[C@H]4C[C@@H](O[C@H]5C[C@@H](O)[C@H](O)[C@@H](C)O5)[C@H](O)[C@@H](C)O4)c(C)c(O)c3c(O)c2C(=O)[C@H]1O[C@H]1C[C@@H](O[C@H]2C[C@@H](O[C@H]3C[C@](C)(O)[C@H](O)[C@@H](C)O3)[C@@H](O)[C@H](C)O2)[C@H](O)[C@@H](C)O1`, the Activity in assay [1] is 3.9%; in assay [2], 6.46%.

With `CO[C@H](C(=O)[C@@H](O)[C@@H](C)O)[C@@H]1Cc2cc3cc(O[C@H]4C[C@@H](O)[C@H](O)[C@@H](C)O4)c(C)c(O)c3c(O)c2C(=O)[C@H]1O[C@H]1C[C@@H](O[C@H]2C[C@@H](O[C@H]3C[C@](C)(O)[C@H](O)[C@@H](C)O3)[C@@H](O)[C@@H](C)O2)[C@H](O)[C@@H](C)O1`, the values for the Activity in assay [1] and in assay [2] were 26.3% and 12.6%, respectively.

For the molecule `CO[C@H](C(=O)[C@@H](O)[C@@H](C)O)[C@@H]1Cc2cc3cc(O[C@H]4C[C@@H](O[C@H]5C[C@@H](O)[C@H](O)[C@@H](C)O5)[C@H](O)[C@@H](C)O4)c(C)c(O)c3c(O)c2C(=O)[C@H]1O[C@H]1C[C@@H](O[C@H]2C[C@](C)(O)[C@H](O)[C@@H](C)O2)[C@H](O)[C@@H](C)O1`, the Activity in assay [1] stood at 50.3%; in assay [2], 7.29%.

On to `CO[C@H](C(=O)[C@@H](O)[C@@H](C)O)[C@@H]1Cc2cc3cc(O[C@H]4C[C@@H](O[C@H]5C[C@@H](O)[C@H](O)[C@@H](C)O5)[C@H](O)[C@@H](C)O4)c(C)c(O)c3c(O)c2C(=O)[C@H]1O[C@H]1C[C@@H](O[C@H]2C[C@@H](O[C@H]3C[C@H](O)[C@H](O)[C@@H](C)O3)[C@@H](O)[C@@H](C)O2)[C@H](O)[C@@H](C)O1`, for which the Activity in assay [1] is reported as 64.8%; in assay [2], 63.6%.
